Data taken from ChEMBL document CHEMBL4725345, “DFG-1 Residue Controls Inhibitor Binding Mode and Affinity, Providing a Basis for Rational Design of Kinase Inhibitor Selectivity” (J Med Chem, 2020).

Columns and labels:
[1] = target: Activin receptor type-1 (Homo sapiens) (UniProt Q04771); test: Binding affinity to ACVR1 (unknown origin) assessed as change in melting temperature at 10 uM incubated for 10 mins using SYPRO orange dye by RT-PCR-based fluorescence assay
Procedure, shortened: (§1)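 Recombinant kinase domain at 2 μM in 10 mM HEPES pH 7.5, 500 mM NaCl, mixed with 10 μM inhibitor for 10 min at room temperature; SYPRO orange added at 1:1000; temperature-dependent unfolding fluorescence read on a real-time PCR instrument; Tm shift derived by a previously described method.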

[2] = target: Ribosomal protein S6 kinase alpha-1 (Homo sapiens) (UniProt Q15418); test: Binding affinity to RSK1B (unknown origin) assessed as change in melting temperature at 10 uM incubated for 10 mins using SYPRO orange dye by RT-PCR-based fluorescence assay
[3] = target: Serine/threonine-protein kinase pim-1 (Homo sapiens) (UniProt P11309); test: Binding affinity to PIM1 (unknown origin) assessed as change in melting temperature at 10 uM incubated for 10 mins using SYPRO orange dye by RT-PCR-based fluorescence assay
[4] = target: Casein kinase I isoform epsilon (Homo sapiens) (UniProt P49674); test: Binding affinity to CSNK1E (unknown origin) assessed as change in melting temperature at 10 uM incubated for 10 mins using SYPRO orange dye by RT-PCR-based fluorescence assay; procedure, shortened: as §1
[5] = target: TGF-beta receptor type-2 (Homo sapiens) (UniProt P37173); test: Binding affinity to TGFBR2 (unknown origin) assessed as change in melting temperature at 10 uM incubated for 10 mins using SYPRO orange dye by RT-PCR-based fluorescence assay; procedure, shortened: as §1
[6] = target: Serine/threonine-protein kinase pim-2 (Homo sapiens) (UniProt Q9P1W9); test: Binding affinity to PIM2 (unknown origin) assessed as change in melting temperature at 10 uM incubated for 10 mins using SYPRO orange dye by RT-PCR-based fluorescence assay; procedure, shortened: as §1
[7] = target: AP2-associated protein kinase 1 (Homo sapiens) (UniProt Q2M2I8); test: Binding affinity to AAK1 (unknown origin) assessed as change in melting temperature at 10 uM incubated for 10 mins using SYPRO orange dye by RT-PCR-based fluorescence assay; procedure, shortened: as §1
[8] = target: Myosin light chain kinase family member 4 (Homo sapiens) (UniProt Q86YV6); test: Binding affinity to SgK085 (unknown origin) assessed as change in melting temperature at 10 uM incubated for 10 mins using SYPRO orange dye by RT-PCR-based fluorescence assay; procedure, shortened: as §1
[9] = target: Activin receptor type-2A (Homo sapiens) (UniProt P27037); test: Binding affinity to ACTR2 (unknown origin) assessed as change in melting temperature at 10 uM incubated for 10 mins using SYPRO orange dye by RT-PCR-based fluorescence assay
[10] = target: Receptor-interacting serine/threonine-protein kinase 2 (Homo sapiens) (UniProt O43353); test: Binding affinity to RIPK2 (unknown origin) assessed as change in melting temperature at 10 uM incubated for 10 mins using SYPRO orange dye by RT-PCR-based fluorescence assay; procedure, shortened: as §1
[11] = target: BMP-2-inducible protein kinase (Homo sapiens) (UniProt Q9NSY1); test: Binding affinity to BIKE (unknown origin) assessed as change in melting temperature at 10 uM incubated for 10 mins using SYPRO orange dye by RT-PCR-based fluorescence assay; procedure, shortened: as §1
[12] = target: TGF-beta receptor type-1 (Homo sapiens) (UniProt P36897); test: Binding affinity to TGFBR1 (unknown origin) assessed as change in melting temperature at 10 uM incubated for 10 mins using SYPRO orange dye by RT-PCR-based fluorescence assay; procedure, shortened: as §1
[13] = target: Serine/threonine-protein kinase pim-3 (Homo sapiens) (UniProt Q86V86); test: Binding affinity to PIM3 (unknown origin) assessed as change in melting temperature at 10 uM incubated for 10 mins using SYPRO orange dye by RT-PCR-based fluorescence assay; procedure, shortened: as §1
[14] = target: Dual specificity protein kinase CLK2 (Homo sapiens) (UniProt P49760); conditions: dose 10.0 µM, time 10.0 min

ΔTm [1]: > 6 °C
ΔTm [2]: > 4 °C
ΔTm [3]: > 6 °C
ΔTm [4]: > 4 °C
ΔTm [5]: > 6 °C
ΔTm [6]: > 4 °C
ΔTm [7]: > 6 °C
ΔTm [8]: > 4 °C
ΔTm [9]: > 6 °C
ΔTm [10]: > 4 °C
ΔTm [11]: > 6 °C
ΔTm [12]: > 6 °C
ΔTm [13]: > 6 °C
ΔTm [14]: > 4 °C
SMILES: CC(=O)c1cccc(-c2cnc3ccc(NCC4CC4)nn23)c1
